Data set [1] concerns Influenza A virus. Put plainly: Antiviral activity against Influenza A virus A/California/07/2009 (HIN1) infected in human A549 cells assessed as reduction in infected cells up to 25 uM pretreated for 1 hr. Type of data set: functional, organism-based. As to conditions: A/California/07/2009(H1N1), dose microM <=25, time 1.0 hrs.
In the next data set the test system is A549. Put plainly: Cytotoxicity against human A549 cells by MTT assay. It is filed as cell-based. The gist of the method:
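MTT assay run according to the manufacturer's instructions, concurrently with NP immunostaining of infected A549 cultures.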
A general note: Tetrazolium dyes change colour on reduction, which living cells bring about.

Data set [2] can be described thus: Selectivity index, ratio of CC50 for human A549 cells to IC50 for antiviral activity against Influenza A virus A/WSN/33(H1N1) infected in human A549 cells. Type of data set: toxicity, cell-based. As to conditions: read-out: Selectivity Index. The gist of the method: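 Ratio of CC50 to IC50. IC50 came from A549 cells pretreated 2 h with compound, then infected 24 h with WSN-PB2-Nanoluc at MOI 0.02 and read by Nano-Glo luminescence. CC50 was measured by CellTiter-Glo.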

For data set [3], the system named is Influenza A virus. In words: Antiviral activity against Influenza A virus A/Wyoming/03/2003 (H3N2) infected in human A549 cells assessed as reduction in infected cells up to 25 uM pretreated for 1 hr. Type of data set: functional, organism-based. As to conditions: dose microM <=25, time 1.0 hrs.
The test system of data set [4] is Influenza A virus. In words: Antiviral activity against Influenza A virus A/WSN/33(H1N1) infected in human A549 cells assessed as viral replication measured after 24 hrs by immunofluorescence microscopy. Type of data set: functional, organism-based. Conditions: A/WSN/1933(H1N1); for IC50: A549, 24 h; for IC90: A549, time 24 hrs. An outline of the steps:
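A549 cells were infected with A/WSN/33 at MOI 0.01 for 24 h, then fixed in 4% formaldehyde and permeabilized with 0.1% Triton X-100. They were immunostained for NP with an Alexa-488 secondary plus DAPI and imaged on an image cytometer. Percent infection = NP-positive cells divided by total cells.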

Data set [5] deals with Influenza A virus. In words: Antiviral activity against Influenza A virus A/WSN/33(H1N1)-PB2-Nanoluc virus infected in human A549 cells assessed as decrease in Nano-luc pretreated for 2 hr followed viral infection incubated for 24 hrs by Nano-Glo luminescence assay. It is filed as functional, organism-based. As to conditions: A/WSN/1933(H1N1). The gist of the method:
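A549 cells were treated with a range of compound concentrations for 2 h, then infected with WSN-PB2-Nanoluc (NanoLuc fused to PB2) at MOI 0.02 for 24 h. Cells were lysed in Renilla lysis buffer and luminescence read with Nano-Glo substrate on equal lysate volumes. IC50 was derived from the dose-response.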

The source made the active and inactive calls. The rule behind the calls is not given here.

The CC50 is the concentration at which the toxic effect on the cells reaches its halfway point. A high value points to lower toxicity to the cells. By IC50 is commonly meant the concentration needed to halve the response being measured. Broadly, the IC90 is the point of the concentration-response curve where the effect stands at 90%.

Turning to `CCN(c1ccc(Cl)cc1C)S(=O)(=O)c1cc(Cl)ccc1Cl`, in the data set on Influenza A virus [1], the result was Active. In the data set with A549, the CC10 is > 5 µM and the CC50 was > 5 µM. In addition, the selectivity ratio in data set [2] was > 147. The outcome in the data set on Influenza A virus [3] was Active. Further, in the data set on Influenza A virus [4], the IC50 came to 34 nM and the concentration for an effect of 90% (IC90) was found to be 500 nM.
`C#CCCC1(CCN(c2ccc(Cl)cc2C)S(=O)(=O)c2cc(Cl)ccc2Cl)N=N1`: the CC10 with A549 was > 25 µM. Besides, the IC50 in the data set with Influenza A virus [5] is > 5 µM.
Consider `CCN(C(=O)c1cc(Cl)ccc1Cl)c1ccc(Cl)cc1C`, for which, in the data set with A549, the CC10 was > 5 µM. Also, in the data set with Influenza A virus [5], the IC50 was > 5 µM.
Regarding `Cc1cc(Cl)ccc1N(C(F)F)S(=O)(=O)c1cc(Cl)ccc1Cl`, in the data set with A549, the CC10 is > 5 µM and the cytotoxic concentration (CC50) is > 5 µM. Besides, in data set [2], the selectivity ratio is > 4. In the data set with Influenza A virus [4], the half-maximal inhibitory concentration (IC50) stood at 1300 nM and the 90% effect concentration (IC90) was > 5000 nM.
In the case of `C#CCN(c1ccccc1C)S(=O)(=O)c1cc(Cl)ccc1Cl`, in the data set with A549, the CC10 is > 5 µM and the CC50 was > 5 µM. The selectivity ratio in data set [2] was > 13. In the data set with Influenza A virus [4], the half-inhibitory concentration (IC50) came out at 380 nM and the IC90 was 5100 nM.
Turning to `CCN(c1ccc(F)cc1F)S(=O)(=O)c1cccc(Cl)c1`, the CC10 in the data set on A549 stood at 10.3 µM. The selectivity ratio in data set [2] is > 51. In the data set on Influenza A virus [4], the IC50 was 490 nM and the 90% effect concentration (IC90) came out at 10300 nM.
`CCN(c1ccc(C)cc1)S(=O)(=O)c1cc(Cl)ccc1Cl`: in the data set with A549, the CC10 is > 25 µM and the CC50 was > 25 µM. Further, the selectivity ratio in data set [2] was > 298. In the data set with Influenza A virus [4], the half-inhibitory concentration (IC50) came out at 84 nM and the concentration for an effect of 90% (IC90) stood at 1800 nM.
Turning to `CCN(c1ccccc1C#N)S(=O)(=O)c1cc(Cl)ccc1Cl`, in the data set with A549, the CC10 was > 5 µM and the CC50 was > 5 µM. For the same compound, the selectivity ratio in data set [2] was > 29. Besides, in the data set with Influenza A virus [4], the IC50 was found to be 170 nM and the 90% effect concentration (IC90) is 2100 nM.
Consider `Cc1cc(Cl)ccc1N(CCF)S(=O)(=O)c1cc(Cl)ccc1Cl`, for which, in the data set on A549, the CC10 was > 5 µM and the CC50 is > 5 µM. Besides, the selectivity ratio in data set [2] is > 9. Further, in the data set on Influenza A virus [4], the IC50 was 35000 nM and the IC90 is > 5000 nM.
For `C#CCCC1(CCOC(=O)Cc2ccc(N(CC)S(=O)(=O)c3cc(Cl)ccc3Cl)cc2)N=N1`, the CC10 in the data set with A549 is > 25 µM. Moreover, the IC50 with Influenza A virus [5] is > 5 µM.
`C=CCN(c1ccccc1C)S(=O)(=O)c1cc(Cl)ccc1Cl`: in the data set with A549, the CC10 is > 5 µM and the CC50 was > 5 µM. Moreover, the selectivity ratio in data set [2] was > 42. Also, in the data set on Influenza A virus [4], the concentration for half-maximal inhibition (IC50) is 120 nM and the 90% effect concentration (IC90) was 570 nM.
For the compound `CCN(c1ccc(F)cc1F)S(=O)(=O)c1cc(Cl)ccc1Cl`, the result in the data set on Influenza A virus [1] was Active. Further, in the data set on A549, the CC10 is > 5 µM and the CC50 was > 5 µM. The selectivity ratio in data set [2] is > 96. Moreover, the result with Influenza A virus [3] was inactive. For the same compound, in the data set with Influenza A virus [4], the IC50 was 52 nM and the concentration for an effect of 90% (IC90) came out at 900 nM.
Take `C#CCN(c1cccc(N=[N+]=[N-])c1)S(=O)(=O)c1cc(Cl)ccc1Cl`: in the data set on A549, the CC10 is > 25 µM. The IC50 in the data set with Influenza A virus [5] was found to be 136 µM.
Take `O=S(=O)(c1cc(Cl)ccc1Cl)N1CCCc2cc(Cl)ccc21`: in the data set with A549, the CC10 was > 5 µM. Moreover, the IC50 with Influenza A virus [5] is > 5 µM.
For `Cc1ccccc1N(C(C)C)S(=O)(=O)c1cc(Cl)ccc1Cl`, in the data set with A549, the CC10 is > 5 µM and the CC50 is > 5 µM. Besides, the selectivity ratio in data set [2] was > 3. In the data set on Influenza A virus [4], the IC50 came out at 1800 nM and the IC90 was > 5000 nM.
Regarding `O=S(=O)(c1cc(Cl)ccc1Cl)N1CCc2cc(Cl)ccc21`, the CC10 in the data set on A549 was > 5 µM. For the same compound, in the data set on Influenza A virus [5], the IC50 is > 5 µM.

Values taken from ChEMBL document CHEMBL4825712.
